Results from ChEMBL document CHEMBL3259808, “Optimization of antitrypanosomatid agents: identification of nonmutagenic drug candidates with in vivo activity” (J Med Chem, 2014).
Active and inactive are the calls of the source.

Experiments:
[1] = Selectivity index, ratio of IC50 for human RBC to IC50 for Trypanosoma cruzi Sylvio X-10 amastigotes
Method in brief: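 Hemolysis: washed human erythrocytes (2% w/v in PBS) incubated 24 h at 37 °C with compound at final 50, 100 and 200 μM. Ten replicates per concentration. Hemoglobin release read at 405 nm against water lysis as 100%; amphotericin B 1.5 μM was the positive control. SI = IC50 red cells / parasite IC50 (Sylvio X-10 amastigotes or Tulahuen 2 epimastigotes).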

[2] = Selectivity index, ratio of IC50 for mouse J774.1 cells to IC50 for Trypanosoma cruzi Sylvio X-10 amastigotes; assay type: toxicity; details: read-out: Ratio IC50
Method in brief: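 J774.1 macrophages grown in DMEM with 10% heat-inactivated FCS and allowed to attach 48 h, then exposed 48 h at 37 °C to 12.5–400.0 μM. Triplicates. MTT 0.1 mg/mL for 3 h, read at 560 nm; IC50 by linear regression against the solvent control. SI = IC50 J774.1 / parasite IC50 (Sylvio X-10 amastigotes or Tulahuen 2 epimastigotes, the latter measured by A600 growth inhibition at day 5).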

Salmonella typhimurium [3] = experiment: Mutagenic activity in Salmonella typhimurium TA98 at 5 to 400 ug/plate by Ames test; assay type: toxicity, organism-based; details: salmonella enterica subsp. enterica serovar typhimurium
Method in brief: (§1)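 Ames plate-incorporation assay with S. typhimurium TA98 in Vogel-Bonner E minimal glucose agar. Toxicity toward the bacteria was checked first. DMSO solutions were run in triplicate at five consecutive third-dilutions, starting at the highest non-toxic dose. Positive controls were 4-nitro-o-phenylenediamine (20.0 μg/plate) and 2-aminofluorene (10.0 μg/plate); DMSO was the negative control. Revertants were counted manually. A compound was called mutagenic when revertants were at least twice the negative control at two or more consecutive doses.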

Salmonella typhimurium [4] = experiment: Mutagenic activity in Salmonella typhimurium TA98 at 5 to 400 ug/plate by Ames test in presence of mouse liver S9 fraction; assay type: toxicity, organism-based; details: salmonella enterica subsp. enterica serovar typhimurium; method in brief: as §1
Salmonella typhimurium [5] = experiment: Mutagenic activity in Salmonella typhimurium TA102 at 3.09 to 250 ug/plate by Ames test; assay type: toxicity, organism-based; details: salmonella enterica subsp. enterica serovar typhimurium
Method in brief: (§2)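 Direct plate incubation on minimal glucose agar (Vogel-Bonner E). Compound toxicity to the bacteria was checked first. DMSO solutions were tested at five consecutive 3-fold dilutions, starting from the highest non-toxic dose, in triplicate, without metabolic activation. DMSO served as negative control. Revertants were counted manually; mutagenic = revertants at least double the negative control at two or more consecutive doses.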

Salmonella typhimurium [6] = experiment: Mutagenic activity in Salmonella typhimurium TA102 at 3.09 to 250 ug/plate by Ames test in presence of mouse liver S9 fraction; assay type: toxicity, organism-based; details: salmonella enterica subsp. enterica serovar typhimurium
Method in brief: (§3)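 Plate-incorporation Ames test on minimal glucose agar with 500 μL Aroclor-treated mouse liver S9 added. DMSO solutions were tested at five consecutive 3-fold dilutions from the highest non-toxic dose, in triplicate, with a DMSO negative control. Revertants were counted manually; a compound was scored mutagenic when revertants were at least twice the negative control for two or more consecutive doses.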

Salmonella typhimurium [7] = experiment: Mutagenic activity in Salmonella typhimurium TA1535 at 3.09 to 250 ug/plate by Ames test; assay type: toxicity, organism-based; details: salmonella enterica subsp. enterica serovar typhimurium; method in brief: as §2
Salmonella typhimurium [8] = experiment: Mutagenic activity in Salmonella typhimurium TA1535 at 3.09 to 250 ug/plate by Ames test in presence of mouse liver S9 fraction; assay type: toxicity, organism-based; details: salmonella enterica subsp. enterica serovar typhimurium; method in brief: as §3
[9] = Stability of the compound in aqueous solution assessed as compound remaining at 1 mM at pH 7.4 after 1 hr by TLC analysis; assay type: physicochemical; details: aqueous solution, pH 7.4; read-out: Stability
Method in brief: (§4)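 DMSO stocks diluted to final 1 mM in KCl·HCl pH 1.0, citrate pH 6.0, Tris·HCl pH 7.4 or borax·HCl pH 9.0 buffer. Incubated 1 h at 37 °C, then ethyl acetate extracts checked by TLC for decomposition products.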

[10] = Stability of the compound in aqueous solution assessed as compound remaining at 1 mM at pH 1 after 1 hr by TLC analysis; assay type: physicochemical; details: read-out: Stability; method in brief: as §4
[11] = Stability of the compound in aqueous solution assessed as compound remaining at 1 mM at 37 degC after 1 hr by TLC analysis in presence of rat liver cytosolic fraction; assay type: ADME; details: cytosol, 1000 µM
Method in brief: (§5)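 Rat liver cytosolic (100 000g supernatant) and microsomal (100 000g pellet, washed and resuspended in Tris·HCl) fractions, fresh or stored at −80 °C; protein measured by BCA. Compound incubated with the fraction 1 h at 37 °C and analysed by TLC of extracts.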

[12] = Stability of the compound in aqueous solution assessed as compound remaining at 1 mM at 37 degC after 1 hr by TLC analysis in presence of rat liver microsomal fraction; details: microsomes, 1000 µM; method in brief: as §5
[13] = Stability of the compound in eumulgin HRE 40, sodium oleate, soya phosphatidylcholine, cholesterol, and phosphate buffer at pH 7.4 at 4 degC; assay type: physicochemical
Method in brief: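 Storage stability of the compound in vehicle V2, a microemulsion of surfactant (Eumulgin HRE 40/sodium oleate/soya phosphatidylcholine, 10%), cholesterol oil phase (10%) and pH 7.4 phosphate buffer (80%), followed over 1 week at 4 °C.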

Mus musculus = experiment: Toxicity in BALB/c mouse assessed as mortality at 100 mg/kg/day, po for 14 days; assay type: organism-based; set-up: route oral; details: in vivo, 336 h
Method in brief: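 Uninfected female BALB/c mice (n = 2/group) received intragastric gavage daily for 14 days in saline/Tween 80 (4:1). They were weighed and monitored daily, then sacrificed for macroscopic necropsy of organs.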

Trypanosoma cruzi [14] = experiment: Antitrypanosomal activity against Trypanosoma cruzi CL Brener infected in BALB/c mouse assessed as peak of maximum parasitemia at 107 umol/kg/day, po for 14 days administered in cholesterol/surfactant/phosphate buffer measured up to 60 days relative to control; assay type: functional
Method in brief: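 Male BALB/c mice (30 days old, 25–30 g, SPF) were infected i.p. with 10³ blood trypomastigotes, n = 7/group. Daily oral gavage in a microemulsion (cholesterol oil phase, phosphatidylcholine/sodium oleate/polyoxyl-40 hydrogenated castor oil surfactant, phosphate buffer pH 7.4) ran for 14 days from day 6; vehicle controls were included. Parasitemia was read weekly in tail-vein blood by hemocytometer for 60 days, with survival recorded.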

Trypanosoma cruzi [15] = experiment: Antitrypanosomal activity against Trypanosoma cruzi CL Brener infected in BALB/c mouse assessed as mouse survival at 107 umol/kg/day, po for 14 days administered in saline and tween 80 measured up to 60 days relative to control; assay type: functional
Method in brief: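 Male BALB/c mice (30 days old, 25–30 g, SPF) infected i.p.; daily intragastric gavage for 14 days, starting day 6 postinfection, in saline/Tween 80 (4:1 v/v); n = 8/group; vehicle-only control. Parasitemia counted by hemocytometer in tail-vein blood; survival followed to 65 days postinfection.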

Trypanosoma cruzi [16] = experiment: Antitrypanosomal activity against Trypanosoma cruzi CL Brener infected in BALB/c mouse assessed as decrease in plasmodial antibodies at 214 umol/kg/day, po for 14 days administered in cholesterol/surfactant/phosphate buffer measured on day 60 by ELISA; assay type: functional, organism-based; details: in the assay text read “anti-Trypanosoma cruzi antibodies” for “plasmodial antibodies”
Method in brief: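 Infected male BALB/c mice (n = 7/group) were dosed orally for 14 days from day 6 post-infection in cholesterol/surfactant/phosphate buffer pH 7.4 microemulsion; the control group received vehicle. Anti-T. cruzi antibodies were measured by ELISA (each serum tested twice) at days 30 and 60 post-infection and compared with untreated animals and a healthy-animal cutoff.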

Br.C=CCn1c(-c2ccc(Cl)cc2)cs\c1=N/N=C/C=C/c1ccco1.O
Ratio IC50 [1]: > 234 | selectivity ratio [2]: > 200 | Activity (Salmonella typhimurium [3]): Non-toxic | Activity (Salmonella typhimurium [4]): Non-toxic | Activity (Salmonella typhimurium [5]): Non-toxic | Activity (Salmonella typhimurium [6]): Non-toxic | Activity (Salmonella typhimurium [7]): Non-toxic | Activity (Salmonella typhimurium [8]): Non-toxic | remaining at 1 h, 1000 µM [9]: > 95% | remaining at 1 h, 1000 µM [10]: 90% | Stability [11]: Stable | Stability [12]: Stable | Stability [13]: Stable | Activity (Mus musculus): Non-toxic | Time (Trypanosoma cruzi [14]): 35 days | survival at 107 µmol/kg (Trypanosoma cruzi [15]): 75% | Activity (Trypanosoma cruzi [16]): Active
